# What was measured:
# Type in all cases: functional
# [1] = system: P388; experiment: Compound was evaluated for growth inhibition of P-388 lymphoid leukemia cells; conditions: Mus musculus, read-out: ED50 (the source's name)
# Method in brief: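 P-388 mouse lymphoid leukemia cells were seeded at 4×10^5 per tube in Fischer's medium with 10% horse serum. Twofold compound dilutions were run in duplicate tubes, stoppered, and held at a 30° angle at 37 °C for 72 h without agitation, rotated twice daily. Cells were counted by hemocytometer. Percent inhibition was taken against controls, with counts corrected for the inoculum.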
# [2] = system: Human alphaherpesvirus 2; experiment: Compound was evaluated for antiviral activity against HSV-2 reported as ED50 value; conditions: read-out: ED50 (the source's name)
# Method in brief: (§1)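 CPE inhibition assay in pregrown Vero cell monolayers infected with HSV-1 (strain 377) or HSV-2 (strain HF). Virus-induced cytopathogenic effect was scored quantitatively. Virus rating weighs the degree of CPE inhibition against cytotoxicity to the host cells, following a modified Ehrlich et al. method.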
# [3] = system: Human alphaherpesvirus 1; experiment: Compound was evaluated for antiviral activity against HSV-1 reported as virus rating; method in brief: as §1
# [4] = system: Human alphaherpesvirus 1; experiment: Compound was evaluated for antiviral activity against HSV-1 reported as ED50 value; conditions: read-out: ED50 (the source's name); method in brief: as §1
# [5] = system: Human alphaherpesvirus 2; experiment: Compound was evaluated for antiviral activity against HSV-2 reported as virus rating; method in brief: as §1
SMILES,EC50 [1] [mg/L],EC50 [2] [mg/L],VR [3],EC50 [4] [mg/L],VR [5]
Nc1ncnc2c1ncn2C/C=C/CCl,5,–,–,–,–
Nc1nc2c(ncn2COCCO)c(=O)[nH]1 [ACYCLOVIR],–,4.8,6.3,12.3,4.8
Nc1nc(O)c2ncn(C/C=C/CO)c2n1,–,219,1.5,172,0.9
Nc1ncnc2c1ncn2[C@@H]1O[C@H](CO)[C@@H](O)[C@@H]1O [VIDARABINE],–,–,2,–,1.4

# — ChEMBL document CHEMBL1123936, “Synthesis and biological evaluation of acyclic neplanocin analogues” (1987)
